Results published in ChEMBL document CHEMBL4622886, “Leucinostatins from Ophiocordyceps spp. and Purpureocillium spp. Demonstrate Selective Antiproliferative Effects in Cells Representing the Luminal Androgen Receptor Subtype of Triple Negative Breast Cancer” (2020).
Active and inactive are the calls of the source. No cut-off for these calls is given here. Numbered stars: 1 amine (or outer) side, 2 acyl side, 3 side chain; on linkers, the order of the positions; unused ones are H or OH. Square brackets hold non-standard residues; d marks the D form. Peptide text beside a SMILES is read from it. * marks the point of attachment. X4 = CCCC[C@@H](O)C[C@@H](C)C[C@H](N[*:1])C(=O)[*:2]; X2 = CCC(=O)/C=C/C[C@@H](C)C[C@H](N[*:1])C(=O)[*:2]; Hexenoyl(2E,4S-Me) = CC[C@H](C)/C=C/C(=O)*; Leu(3R-OH) = CC(C)[C@@H](O)[C@H](N)C(=O)O; NH((S)CH(Me)CH2NMe2) = C[C@@H](CN(C)C)N*; Pro(4S-Me) = C[C@@H]1CN[C@H](C(=O)O)C1; NH((S)CH(CH3)CH2NHMe) = CNC[C@H](C)N*; Aib = CC(C)(N)C(=O)O; βAla = NCCC(=O)O

Legend:
MDA-MB-231 [1] = experiment: Antiproliferative activity against human MDA-MB-231 cells up to 100 nM incubated for 48 hrs by sulforhodamine B assay; format: functional, cell-based
In short: (§1)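 IMEM with 5% FBS and 0.3% gentamicin; cells used within 4 months of thaw. After seeding at set densities and adhering, cells got compound or DMSO vehicle for 48 h, then were fixed and SRB-stained, with A560 read. GI50 (50% proliferation inhibition vs vehicle) came from non-linear regression of concentration-response curves; three independent experiments, each in triplicate.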

HCC1937 [2] = experiment: Antiproliferative activity against human HCC1937 cells at >1 uM incubated for 48 hrs by sulforhodamine B assay; format: functional, cell-based
In short: (§2)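 Cells (RPMI-1640 with 5% FBS, 0.5% gentamicin; used within 4 months of thaw) were seeded at set densities, allowed to adhere, then treated 48 h with compound or DMSO vehicle. Cells were fixed and SRB-stained, with absorbance read at 560 nm. GI50 vs vehicle was taken by non-linear regression; three independent experiments, each in triplicate.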

BT-549 [3] = experiment: Antiproliferative activity against human BT549 cells at >1 uM incubated for 48 hrs by sulforhodamine B assay; format: functional, cell-based; in short: as §2
SUM185PE [4] = experiment: Antiproliferative activity against human SUM185PE cells incubated for 48 hrs by sulforhodamine B assay; format: functional; in short: as §1
HCC1806 [5] = experiment: Antiproliferative activity against human HCC1806 cells at >1 uM incubated for 48 hrs by sulforhodamine B assay; format: functional, cell-based; in short: as §2
SUM185PE [6] = experiment: Antiproliferative activity against human SUM185PE cells at 1 to 100 nM incubated for 48 hrs by sulforhodamine B assay; format: functional, cell-based; in short: as §1
MDA-MB-453 [7] = experiment: Antiproliferative activity against human MDA-MB-453 cells incubated for 48 hrs by sulforhodamine B assay; format: functional; settings: MDA-MB-453, 48 h; in short: as §1
MDA-MB-453 [8] = experiment: Antiproliferative activity against human MDA-MB-453 cells at 1 to 100 nM incubated for 48 hrs by sulforhodamine B assay; format: functional, cell-based; in short: as §1
MDA-MB-453 [9] = experiment: Antiproliferative activity against human MDA-MB-453 cells at > 1 uM incubated for 48 hrs by sulforhodamine B assay; format: functional, cell-based; in short: as §1
MDA-MB-231 [10] = experiment: Antiproliferative activity against human MDA-MB-231 cells at > 1 uM incubated for 48 hrs by sulforhodamine B assay; format: functional, cell-based; in short: as §1
BT-549 [11] = experiment: Antiproliferative activity against human BT549 cells up to 100 nM incubated for 48 hrs by sulforhodamine B assay; format: functional, cell-based; in short: as §2
HCC1806 [12] = experiment: Antiproliferative activity against human HCC1806 cells up to 100 nM incubated for 48 hrs by sulforhodamine B assay; format: functional, cell-based; in short: as §2
HCC1937 [13] = experiment: Antiproliferative activity against human HCC1937 cells up to 100 nM incubated for 48 hrs by sulforhodamine B assay; format: functional, cell-based; in short: as §2
MDA-MB-231 [14] = experiment: Antiproliferative activity against human MDA-MB-231 cells incubated for 48 hrs by sulforhodamine B assay; format: functional; settings: MDA-MB-231, 48 h; in short: as §1
mTORC1 (Homo sapiens) [15] = molecular target: T1, mTORC1 (Homo sapiens) (UniProt P42345+Q8N122+Q9BVC4); settings: MDA-MB-453, 10 nM
T1 sequence (Q8N122 whole entry, looked up, other chains not shown): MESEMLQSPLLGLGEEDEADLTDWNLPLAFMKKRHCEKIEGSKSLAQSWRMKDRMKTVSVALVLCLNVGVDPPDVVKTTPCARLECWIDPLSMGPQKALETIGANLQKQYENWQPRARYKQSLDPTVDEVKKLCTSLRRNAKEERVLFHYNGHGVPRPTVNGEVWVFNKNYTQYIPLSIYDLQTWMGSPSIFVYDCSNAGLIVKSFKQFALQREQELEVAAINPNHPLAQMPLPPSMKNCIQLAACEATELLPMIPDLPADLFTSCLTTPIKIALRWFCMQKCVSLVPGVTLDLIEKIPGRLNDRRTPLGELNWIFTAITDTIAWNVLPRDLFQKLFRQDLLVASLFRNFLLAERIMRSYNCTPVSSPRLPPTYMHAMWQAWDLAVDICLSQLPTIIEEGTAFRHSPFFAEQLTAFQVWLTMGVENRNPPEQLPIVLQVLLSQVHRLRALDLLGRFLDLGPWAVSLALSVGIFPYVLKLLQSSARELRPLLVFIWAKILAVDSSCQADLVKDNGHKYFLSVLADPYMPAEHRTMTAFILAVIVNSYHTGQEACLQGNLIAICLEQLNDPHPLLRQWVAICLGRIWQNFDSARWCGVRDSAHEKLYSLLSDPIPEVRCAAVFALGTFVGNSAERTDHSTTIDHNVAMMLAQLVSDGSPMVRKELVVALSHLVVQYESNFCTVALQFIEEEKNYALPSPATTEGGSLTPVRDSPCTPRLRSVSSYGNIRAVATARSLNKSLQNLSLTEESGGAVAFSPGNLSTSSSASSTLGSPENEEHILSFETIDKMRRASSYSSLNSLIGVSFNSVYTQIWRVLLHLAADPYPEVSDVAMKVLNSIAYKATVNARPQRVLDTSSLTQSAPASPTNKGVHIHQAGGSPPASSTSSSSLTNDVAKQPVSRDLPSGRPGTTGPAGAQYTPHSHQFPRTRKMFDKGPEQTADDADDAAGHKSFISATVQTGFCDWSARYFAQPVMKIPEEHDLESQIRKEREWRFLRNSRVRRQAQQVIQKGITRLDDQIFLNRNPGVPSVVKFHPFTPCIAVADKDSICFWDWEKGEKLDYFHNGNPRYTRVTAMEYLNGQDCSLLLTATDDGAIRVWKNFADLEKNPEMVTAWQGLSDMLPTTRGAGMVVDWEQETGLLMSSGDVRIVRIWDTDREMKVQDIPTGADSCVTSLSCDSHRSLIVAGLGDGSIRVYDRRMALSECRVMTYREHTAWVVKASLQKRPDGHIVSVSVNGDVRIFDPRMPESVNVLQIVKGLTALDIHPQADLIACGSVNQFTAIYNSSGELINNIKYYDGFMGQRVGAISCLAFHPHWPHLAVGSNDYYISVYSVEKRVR
T1 sequence (Q9BVC4 whole entry, looked up, other chains not shown): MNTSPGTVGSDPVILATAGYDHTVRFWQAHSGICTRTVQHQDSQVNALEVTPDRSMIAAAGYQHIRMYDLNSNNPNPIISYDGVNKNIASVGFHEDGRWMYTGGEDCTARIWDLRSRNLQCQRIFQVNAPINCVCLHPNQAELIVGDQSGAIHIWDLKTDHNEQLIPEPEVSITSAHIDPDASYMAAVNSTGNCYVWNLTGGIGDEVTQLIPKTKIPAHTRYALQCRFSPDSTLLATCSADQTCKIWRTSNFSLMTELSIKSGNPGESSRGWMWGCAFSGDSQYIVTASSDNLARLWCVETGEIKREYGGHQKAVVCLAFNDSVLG

mTORC1 (Homo sapiens) [16] = molecular target: T1, mTORC1 (Homo sapiens); settings: MDA-MB-231, 10 nM

GI50 (MDA-MB-453 [7]) [nM]	SMILES	Activity (MDA-MB-231 [1])	Activity (HCC1937 [2])	Activity (BT-549 [3])	GI50 (SUM185PE [4]) [nM]	Activity (HCC1806 [5])	Activity (SUM185PE [6])	Activity (MDA-MB-453 [8])	Activity (MDA-MB-453 [9])	Activity (MDA-MB-231 [10])	Activity (BT-549 [11])	Activity (HCC1806 [12])	Activity (HCC1937 [13])	GI50 (MDA-MB-231 [14]) [nM]	inhibition (mTORC1 (Homo sapiens) [15])	inhibition (mTORC1 (Homo sapiens) [16])
4	CCC(=O)/C=C/C[C@@H](C)C[C@H](NC(=O)[C@@H]1C[C@H](C)CN1C(=O)/C=C/[C@@H](C)CC)C(=O)N[C@H](C(=O)NC(C)(C)C(=O)N[C@@H](CC(C)C)C(=O)N[C@@H](CC(C)C)C(=O)NC(C)(C)C(=O)NC(C)(C)C(=O)NCCC(=O)N[C@@H](C)CNC)[C@H](O)C(C)C ({Hexenoyl(2E,4S-Me)}-[Pro(4S-Me)][X2][Leu(3R-OH)][Aib]LL[Aib][Aib][βAla]-{NH((S)CH(CH3)CH2NHMe)})	inactive	Active	Active	2.2	Active	Active	Active	Active	Active	inactive	inactive	inactive	> 100		
7.9	CCC(=O)/C=C/C[C@@H](C)C[C@H](NC(=O)[C@@H]1C[C@H](C)CN1C(=O)/C=C/[C@@H](C)CC)C(=O)N[C@H](C(=O)NC(C)(C)C(=O)N[C@@H](CC(C)C)C(=O)N[C@@H](CC(C)C)C(=O)NC(C)(C)C(=O)NC(C)(C)C(=O)NCCC(=O)N[C@@H](C)CN(C)C)[C@H](O)C(C)C ({Hexenoyl(2E,4S-Me)}-[Pro(4S-Me)][X2][Leu(3R-OH)][Aib]LL[Aib][Aib][βAla]-{NH((S)CH(Me)CH2NMe2)})	inactive	Active	Active	4.4	Active	Active	Active	Active	Active	inactive	inactive	inactive	> 100		
	CCCC[C@@H](O)C[C@@H](C)C[C@H](NC(=O)[C@@H]1C[C@H](C)CN1C(=O)/C=C/[C@@H](C)CC)C(=O)N[C@H](C(=O)NC(C)(C)C(=O)N[C@@H](CC(C)C)C(=O)N[C@@H](CC(C)C)C(=O)NC(C)(C)C(=O)NC(C)(C)C(=O)NCCC(=O)N[C@@H](C)CN(C)C)[C@H](O)C(C)C ({Hexenoyl(2E,4S-Me)}-[Pro(4S-Me)][X4][Leu(3R-OH)][Aib]LL[Aib][Aib][βAla]-{NH((S)CH(Me)CH2NMe2)})	inactive	Active	Active		Active	Active	Active	Active	Active	inactive	inactive	inactive	> 100		

SMILES	GI50 (MDA-MB-453 [7]) [nM]	Activity (MDA-MB-231 [1])	Activity (HCC1937 [2])	Activity (BT-549 [3])	GI50 (SUM185PE [4]) [nM]	Activity (HCC1806 [5])	Activity (SUM185PE [6])	Activity (MDA-MB-453 [8])	Activity (MDA-MB-453 [9])	Activity (MDA-MB-231 [10])	Activity (BT-549 [11])	Activity (HCC1806 [12])	Activity (HCC1937 [13])	GI50 (MDA-MB-231 [14]) [nM]	inhibition (mTORC1 (Homo sapiens) [15])	inhibition (mTORC1 (Homo sapiens) [16])
CO[C@H]1C[C@@H]2CC[C@@H](C)[C@@](O)(O2)C(=O)C(=O)N2CCCC[C@H]2C(=O)O[C@H]([C@H](C)C[C@@H]2CC[C@@H](O)[C@H](OC)C2)CC(=O)[C@H](C)/C=C(\C)[C@@H](O)[C@@H](OC)C(=O)[C@H](C)C[C@H](C)/C=C/C=C/C=C/1C [SIROLIMUS]	0.05				0.04									> 100	Active	Active
